≈ marks a conversion by molar mass, not a printed value. Calls of active or inactive are those of the source. No cut-off for these calls is given here.
Assays:
[1] = system: Staphylococcus aureus; assay: Antimicrobial activity against Staphylococcus aureus ATCC 6538 after 24 hrs by broth microdilution method; format: functional; settings: for MIC50 / MIC: ATCC 6538, 24 h; for MIC50: read-out: MIC50; for MIC: read-out: MIC100
Outline: (§1)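 Microplate broth microdilution with a serial dilution series of compounds, using chloramphenicol as the antibacterial control. Bacterial plates were incubated at 35 °C for 24 h.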

[2] = system: Staphylococcus epidermidis; assay: Antimicrobial activity against Staphylococcus epidermidis ATCC 12228 after 24 hrs by broth microdilution method; format: functional; outline: as §1
[3] = system: Bacillus cereus; assay: Antimicrobial activity against Bacillus cereus ATCC 11778 after 24 hrs by broth microdilution method; format: functional; settings: ATCC 11778, 24 h; for MIC: read-out: MIC100; outline: as §1
[4] = system: Pseudomonas aeruginosa; assay: Antimicrobial activity against Pseudomonas aeruginosa ATCC 9027 after 24 hrs by broth microdilution method; format: functional; outline: as §1
[5] = system: Salmonella typhimurium; assay: Antimicrobial activity against Salmonella typhimurium ATCC 14028 after 24 hrs by broth microdilution method; format: functional; outline: as §1
[6] = system: Escherichia coli; assay: Antimicrobial activity against Escherichia coli ATCC 25922 after 24 hrs by broth microdilution method; format: functional; outline: as §1
[7] = system: Proteus mirabilis; assay: Antimicrobial activity against Proteus mirabilis ATCC 25933 after 24 hrs by broth microdilution method; format: functional; outline: as §1
[8] = system: Candida albicans; assay: Antifungal activity against Candida albicans ATCC 09548 after 24 hrs by broth microdilution method; format: functional
Outline: (§2)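 Broth microdilution in microplates with a serial dilution series of compounds. Amphotericin B served as the fungicidal control and fluconazole as the fungistatic control. Yeast plates were incubated at 37 °C for 24 h.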

[9] = system: Pichia kudriavzevii; assay: Antifungal activity against Candida krusei ATCC 6258 after 24 hrs by broth microdilution method; format: functional; outline: as §2
[10] = system: Candida parapsilosis; assay: Antifungal activity against Candida parapsilosis ATCC 69548 after 24 hrs by broth microdilution method; format: functional; outline: as §2
[11] = system: Nakaseomyces glabratus; assay: Antifungal activity against Candida glabrata ATCC 90030 after 24 hrs by broth microdilution method; format: functional; outline: as §2
[12] = system: Candida tropicalis; assay: Antifungal activity against Candida tropicalis ATCC 750 after 24 hrs by broth microdilution method; format: functional; outline: as §2
[13] = system: Cryptococcus neoformans; assay: Antifungal activity against Cryptococcus neoformans ATCC 90012 after 24 hrs by broth microdilution method; format: functional; outline: as §2
[14] = system: Trichophyton tonsurans; assay: Antifungal activity against Trichophyton tonsurans after 48 hrs by broth microdilution method; format: functional
Outline: (§3)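 Broth microdilution against filamentous fungi with serially diluted compounds. Amphotericin B (fungicidal) and fluconazole (fungistatic) were run as controls. Plates were incubated at 30 °C for 48 h.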

[15] = system: Nannizzia gypsea; assay: Antifungal activity against Microsporum gypseum after 48 hrs by broth microdilution method; format: functional; outline: as §3
[16] = Cytotoxicity against human PBMC after 48 hrs by MTT assay; format: cell-based; settings: PBMC (peripheral blood mononuclear cells)
Outline: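 Normal human PBMC from healthy volunteers were isolated by Ficoll-Hypaque density gradient and seeded at 2.4 × 10⁶ cells/mL. Compounds were added at 100 to 0.06 and cells held 48 h at 37 °C, 5% CO₂. MTT was then added for 4 h, formazan dissolved in DMSO and A560 read. Untreated cells were taken as 100% viability. CC50 was obtained by linear regression.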

[17] = system: Staphylococcus aureus; assay: Ratio of MIC100 for chloramphenicol to MIC100 of compound for Staphylococcus aureus ATCC 6538 after 24 hrs by broth microdilution method; format: functional
[18] = Salmonella enterica subsp. enterica serovar Typhimurium

CC(C)=CCC[C@]1(C)[C@@H](CC=C(C)C)C[C@@]2(CC=C(C)C)C(=O)C(C(=O)c3ccc(OS(C)(=O)=O)c(OS(C)(=O)=O)c3)=C(O)[C@]1(CC=C(C)C)C2=O
MIC50 [1]: 51 µM (≈ 38.7 µg/mL) | MIC [1]: 3.29 µM (≈ 2.5 µg/mL) | MIC50 [2]: inactive | MIC100 [2]: inactive | MIC50 [3]: 1650 µM (≈ 1250 µg/mL) | MIC [3]: 1.65 µM (≈ 1.25 µg/mL) | MIC50 [4]: inactive | MIC100 [4]: inactive | MIC50 [5, 18]: inactive | MIC100 [5, 18]: inactive | MIC100 [6]: inactive | MIC50 ([6]; ATCC 25922, 24 h): 205 µM (≈ 156 µg/mL) | MIC50 [7]: inactive | MIC100 [7]: inactive | MIC50 [8]: inactive | MIC100 [8]: inactive | MIC100 [9]: inactive | MIC50 ([9]; ATCC 6258, 24 h): 52.7 µM (≈ 40 µg/mL) | MIC50 [10]: inactive | MIC100 [10]: inactive | MIC100 [11]: inactive | MIC50 [12]: inactive | MIC100 [12]: inactive | MIC100 [13]: inactive | MIC50 ([13]; ATCC 90012, 24 h): 52.7 µM (≈ 40 µg/mL) | MIC50 [14]: 3.29 mM (≈ 2500 µg/mL) | MIC100 [14]: inactive | MIC50 [15]: inactive | MIC100 [15]: inactive | CC50 at 48 h [16]: > 132 µM | Ratio [17]: 3.66

C[C@@H]1[C@H](O)[C@@H](C)/C=C/C=C/C=C/C=C/C=C/C=C/C=C/[C@H](O[C@@H]2O[C@H](C)[C@@H](O)[C@H](N)[C@@H]2O)C[C@@H]2O[C@](O)(C[C@@H](O)C[C@@H](O)[C@H](O)CC[C@@H](O)C[C@@H](O)CC(=O)O[C@H]1C)C[C@H](O)[C@H]2C(=O)O [AMPHOTERICIN B]
MIC ([8]; ATCC 09548, 24 h, read-out: MIC100): 0.54 µM (≈ 0.499 µg/mL) | MIC50 [9]: inactive | MIC ([9]; ATCC 6258, 24 h, read-out: MIC100): 1.08 µM (≈ 0.998 µg/mL) | MIC50 [10]: inactive | MIC ([10]; Lodderomyces parapsilosis, ATCC 69548, 24 h, read-out: MIC100): 0.54 µM (≈ 0.499 µg/mL) | MIC50 [11]: inactive | MIC ([11]; ATCC 90030, 24 h, read-out: MIC100): 0.54 µM (≈ 0.499 µg/mL) | MIC50 [12]: inactive | MIC ([12]; ATCC 750, 24 h, read-out: MIC100): 1.08 µM (≈ 0.998 µg/mL) | MIC50 [13]: inactive | MIC ([13]; ATCC 90012, 24 h, read-out: MIC100): 1.08 µM (≈ 0.998 µg/mL) | MIC50 [14]: inactive | MIC ([14]; read-out: MIC100): 540 µM (≈ 499 µg/mL) | MIC50 [15]: inactive

CC(C)=CCC[C@]1(C)[C@@H](CC=C(C)C)C[C@@]2(CC=C(C)C)C(=O)C(C(=O)c3ccc(OC(=O)c4ccc(Cl)cc4)c(OC(=O)c4ccc(Cl)cc4)c3)=C(O)[C@]1(CC=C(C)C)C2=O
MIC100 [1]: inactive | MIC50 [1]: 177 µM (≈ 156 µg/mL) | MIC50 [2]: inactive | MIC100 [2]: inactive | MIC50 [3]: 354 µM (≈ 312 µg/mL) | MIC [3]: 45.5 µM (≈ 40 µg/mL) | MIC50 [4]: inactive | MIC100 [4]: inactive | MIC100 [5, 18]: inactive | MIC50 ([5]; Salmonella enterica, ATCC 14028, 24 h, read-out: MIC50): 44 µM (≈ 38.7 µg/mL) | MIC100 [6]: inactive | MIC50 ([6]; ATCC 25922, 24 h): 44 µM (≈ 38.7 µg/mL) | MIC100 [7]: inactive | MIC50 [8]: inactive | MIC100 [8]: inactive | MIC50 [9]: inactive | MIC100 [9]: inactive | MIC50 [10]: inactive | MIC100 [10]: inactive | MIC50 [11]: inactive | MIC100 [11]: inactive | MIC50 [12]: inactive | MIC100 [12]: inactive | MIC100 [13]: inactive | MIC50 ([13]; ATCC 90012, 24 h): 45.5 µM (≈ 40 µg/mL) | MIC50 [14]: inactive | MIC100 [14]: inactive | MIC50 [15]: inactive | MIC100 [15]: inactive | CC50 at 48 h [16]: > 114 µM

O=C(N[C@H](CO)[C@H](O)c1ccc([N+](=O)[O-])cc1)C(Cl)Cl [CHLORAMPHENICOL]
MIC50 [1]: 6030 µM (≈ 1950 µg/mL) | MIC [1]: 12 µM (≈ 3.89 µg/mL) | MIC50 [3]: 4820 µM (≈ 1560 µg/mL) | MIC [3]: 77.4 µM (≈ 25 µg/mL) | MIC50 ([4]; ATCC 9027, 24 h): 48.3 µM (≈ 15.6 µg/mL) | MIC50 ([5]; Salmonella enterica, ATCC 14028, 24 h): 15.1 µM (≈ 4.88 µg/mL) | MIC ([5]; Salmonella enterica, ATCC 14028, 24 h, read-out: MIC100): 6.03 µM (≈ 1.95 µg/mL) | MIC50 ([6]; ATCC 25922, 24 h): 1510 µM (≈ 487 µg/mL) | MIC ([6]; ATCC 25922, 24 h, read-out: MIC100): 12.1 µM (≈ 3.9 µg/mL) | MIC50 ([7]; ATCC 25933, 24 h): 24.1 µM (≈ 7.79 µg/mL) | MIC ([7]; ATCC 25933, 24 h, read-out: MIC100): 48.3 µM (≈ 15.6 µg/mL)

— ChEMBL document CHEMBL2010801, “Semisynthesis and antimicrobial activity of novel guttiferone-A derivatives” (Bioorg Med Chem, 2012)
